Here are results for 1 compound from ChEMBL document CHEMBL4715734, “Discovery of the Potent and Selective M1 PAM-Agonist N-[(3R,4S)-3-Hydroxytetrahydro-2H-pyran-4-yl]-5-methyl-4-[4-(1,3-thiazol-4-yl)benzyl]pyridine-2-carboxamide (PF-06767832): Evaluation of Efficacy and Cholinergic Side Effects” (J Med Chem, 2016).

Series [1] can be described thus: Toxicity in dog assessed as emesis at 3 mg/kg, po using spray-dried dispersion formulation. The conditions noted are these: in vivo. The format is organism-based, Canis lupus familiaris. The essentials:
(§1)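 Dogs received single escalating oral doses as a spray-dried dispersion (10% drug loading with HPMCAS-M). The dispersion was suspended in 0.5 wt% methylcellulose/0.5 wt% HPMCAS in 20 mM tris buffer, pH 7.4. One dog per sex per dose was used, and clinical signs were recorded.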

Series [2] has as its target T1, Muscarinic acetylcholine receptor M5 (Homo sapiens, UniProt P08912).
T1 sequence (P08912 whole entry): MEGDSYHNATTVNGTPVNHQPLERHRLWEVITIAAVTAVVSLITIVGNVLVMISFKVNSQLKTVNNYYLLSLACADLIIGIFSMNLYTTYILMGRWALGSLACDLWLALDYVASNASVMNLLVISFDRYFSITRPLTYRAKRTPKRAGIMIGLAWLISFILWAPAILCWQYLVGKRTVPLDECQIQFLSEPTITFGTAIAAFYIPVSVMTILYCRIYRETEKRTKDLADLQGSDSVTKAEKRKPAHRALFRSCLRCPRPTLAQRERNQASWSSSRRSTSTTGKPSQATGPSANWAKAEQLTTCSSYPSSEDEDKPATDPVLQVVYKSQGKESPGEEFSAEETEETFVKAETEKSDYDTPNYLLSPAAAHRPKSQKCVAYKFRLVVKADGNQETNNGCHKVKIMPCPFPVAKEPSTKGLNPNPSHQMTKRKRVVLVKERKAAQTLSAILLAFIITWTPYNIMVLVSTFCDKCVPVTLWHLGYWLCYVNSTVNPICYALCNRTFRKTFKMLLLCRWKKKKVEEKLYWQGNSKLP
Description: Agonist activity at human recombinant muscarinic M5 receptor stably expressed in CHO cells assessed as increase in intracellular calcium level up to 10 uM incubated for 10 mins by Fluo-8AM dye based FLIPR TETRA method. The format is cell-based. (In general: A change in cytosolic calcium serves as a functional read-out for many receptors and channels.)

The nature of series [3]: Unbound brain concentration in […] in Sprague-Dawley rat model at 3.2 mg/kg, sc measured after 1.67 hrs. The series is classed as ADME, organism-based. The conditions noted are these: in vivo. The essentials:
(§2)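 Randomly selected animals (N=2/dose) at the end of the rat PPI study, T = 1.67 h. Dosed subcutaneously as a suspension in 0.5% methylcellulose in water. Plasma and brain concentrations were averaged.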

Series [4] is described as follows: Unbound brain concentration in CD-1 mouse at 1 mg/kg, sc measured after 2 hrs by LC-MS/MS analysis. Conditions: in vivo; call rule not given here. The format is ADME, organism-based.
A short description of series [5]: Fraction unbound in C57BL/6 mouse plasma. The series is classed as ADME, cell-free.
Series [6] can be described thus: Fraction unbound in cynomolgus monkey plasma. The series is classed as ADME, cell-free, Macaca fascicularis.
Series [7] in a line: Toxicity in male rat assessed as increase in food intake at 30 mg/kg, po administered for 14 days. The conditions noted are these: in vivo, 336 h.
A short description of series [8]: Toxicity in dog assessed as emesis at 15 mg/kg, po using spray-dried dispersion formulation. The series is classed as organism-based, Canis lupus familiaris. Conditions: in vivo. The essentials:
as §1

Series [9] in a line: Ratio of AUC in C57BL/6 mouse brain to plasma at 1 mg/kg, sc. The conditions noted are these: brain and plasma, read-out: Ratio AUC. The format is ADME, organism-based.
In series [10] the target is T2, Muscarinic acetylcholine receptor M1 (Homo sapiens, UniProt P11229).
T2 sequence (P11229 whole entry): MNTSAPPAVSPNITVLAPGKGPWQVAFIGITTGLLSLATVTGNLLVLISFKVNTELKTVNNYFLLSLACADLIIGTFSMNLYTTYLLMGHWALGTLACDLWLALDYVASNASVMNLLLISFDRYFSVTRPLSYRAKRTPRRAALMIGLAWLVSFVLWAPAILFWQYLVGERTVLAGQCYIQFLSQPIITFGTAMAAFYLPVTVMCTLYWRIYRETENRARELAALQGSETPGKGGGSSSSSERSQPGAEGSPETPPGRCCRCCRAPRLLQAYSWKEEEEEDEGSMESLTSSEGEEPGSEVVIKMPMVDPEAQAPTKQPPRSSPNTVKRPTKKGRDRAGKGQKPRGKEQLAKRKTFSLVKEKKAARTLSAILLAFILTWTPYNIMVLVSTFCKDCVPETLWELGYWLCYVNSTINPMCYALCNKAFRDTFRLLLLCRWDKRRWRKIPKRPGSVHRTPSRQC
Put plainly: Positive allosteric modulation of muscarinic M1 receptor (unknown origin) expressed in CHO cells assessed as increase in Ach-induced accumulation of inositol phosphate accumulation measured after 30 mins by HTRF assay. The format is functional, cell-based. On the technique in general: In TR-FRET formats the signal depends on donor and acceptor labels being close together.

In the next series the test system is MDR1 (P-gp). Description: Efflux ratio of permeability across basolateral to apical side over apical to basolateral side in dog MDCK-MDR1 cells. The series is classed as ADME, cell-based, Canis lupus familiaris.
Series [11] in a line: Thermodynamic solubility of compound at pH 6.5. The series is classed as physicochemical. The conditions noted are these: buffer, read-out: Therm_solubility.
Series [12] in a line: Toxicity in male Beagle dog assessed as decrease in QTc interval at 3 mg/kg, po administered as single dose observed upto 9 hrs post last dose by telemetry. The series is classed as organism-based, Canis lupus familiaris. Conditions: in vivo. The essentials:
(§3)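 Crossover telemetry study in dogs at three oral doses (0.3, 1 and 3 mg/kg), N=4. Endpoints were blood pressure, maximum systolic left ventricular pressure, LV +dP/dt max, activity, heart rate, and RR, QT and QTc intervals, followed up to 9 h post dose.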

Series [13] in a line: fCmax in dog at 45 mg/kg, po using spray-dried dispersion formulation. The format is ADME, organism-based, Canis lupus familiaris. Conditions: in vivo.
The nature of series [14]: Unbound plasma concentration in […] in Sprague-Dawley rat model at 0.32 mg/kg, sc measured after 1.67 hrs. The series is classed as ADME, organism-based. The conditions noted are these: in vivo. The essentials: as §2
Series [15] can be described thus: Clearance in dog at 0.1 mg/kg, iv administered as single bolus dose. The format is ADME, organism-based, Canis lupus familiaris. Conditions: in vivo.
Series [16] in a line: Toxicity in male rat assessed as increase in body weight at 10 mg/kg, po administered for 14 days. The series is classed as organism-based. Conditions: in vivo, 336 h, time 14 day. In a few lines:
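Two-week repeat-dose toxicity study in rats. Oral dosing in 0.5% methylcellulose at 3, 10, 30 (males)/15 (females) mg/kg, N=4/sex/dose. Food intake, body weight gain and histopathology were assessed.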

Series [17] concerns the target T3, Muscarinic acetylcholine receptor M1 (Rattus norvegicus) (UniProt P08482).
T3 sequence (whole entry): T2 sequence (P11229 whole entry) with A5V, T254S, P309S, R320K, A337G, I413V
Description: Agonist activity at muscarinic M1 receptor in Sprague-Dawley rat hippocampal slice assessed as increase in CA1 spiked rates by electrophysiological analysis. Conditions: filed as agonist.

The nature of series [18]: Toxicity in male Beagle dog assessed as increase in maximum systolic left ventricular pressure at 3 mg/kg, po observed up to 9 hrs post last dose by telemetry. The series is classed as organism-based, Canis lupus familiaris. The conditions noted are these: in vivo. In a few lines:
as §3

Series [19] can be described thus: Toxicity in dog assessed as emesis at 5 mg/kg, po using spray-dried dispersion formulation. The series is classed as organism-based, Canis lupus familiaris. Conditions: in vivo. The essentials:
as §1

Where a chain is given by its changes, count along the chain named. Values after ≈ are worked out from the molar mass of the structure shown.

Broadly, the EC50 is the midpoint of the concentration-response curve. In general, efflux ratio refers to the permeability from basolateral to apical divided by that in the opposite direction, in the common usage. As usually defined, the clearance is the rate of elimination divided by the concentration. For the compound `Cc1cnc(C(=O)N[C@H]2CCOC[C@@H]2O)cc1Cc1ccc(-c2cscn2)cc1`, the Activity entry was “Toxic” in series [1]; “Not Active” in series [2]; “Non-Toxic” in [7]; “Toxic” in series [8]; “Toxic” in [12]; “Non-Toxic” in [16]. Besides, the Activity result was “Dose-dependent effect” in series [17], “Toxic” in [18] and “Toxic” in series [19]. Besides, the “Drug uptake(free)” value is 44.4 nM in [3] and 14.3 nM in series [4]. For the same compound, the results for the Fu in series [5] and in [6] were 2.9% and 3.2%, respectively. Further, in series [9], the Kp came to 0.2. Further, the EC50 in series [10] is 0.447 µM. Moreover, in the series with MDR1 (P-gp), the efflux ratio is 1.3. For the same compound, the solubility thermodynamic in series [11] was 2.7 µg/mL (≈ 6.59 µM). The compound further had a fCmax in [13] of 952 nM. In series [14], the “Cp(f)” value is recorded as 11.9 nM. The clearance in series [15] is 2.73 mL/min/kg.
